Experiment [1] addresses T1, Inhibitor of nuclear factor kappa-B kinase subunit alpha (Homo sapiens, UniProt O15111).
T1 sequence (O15111 whole entry): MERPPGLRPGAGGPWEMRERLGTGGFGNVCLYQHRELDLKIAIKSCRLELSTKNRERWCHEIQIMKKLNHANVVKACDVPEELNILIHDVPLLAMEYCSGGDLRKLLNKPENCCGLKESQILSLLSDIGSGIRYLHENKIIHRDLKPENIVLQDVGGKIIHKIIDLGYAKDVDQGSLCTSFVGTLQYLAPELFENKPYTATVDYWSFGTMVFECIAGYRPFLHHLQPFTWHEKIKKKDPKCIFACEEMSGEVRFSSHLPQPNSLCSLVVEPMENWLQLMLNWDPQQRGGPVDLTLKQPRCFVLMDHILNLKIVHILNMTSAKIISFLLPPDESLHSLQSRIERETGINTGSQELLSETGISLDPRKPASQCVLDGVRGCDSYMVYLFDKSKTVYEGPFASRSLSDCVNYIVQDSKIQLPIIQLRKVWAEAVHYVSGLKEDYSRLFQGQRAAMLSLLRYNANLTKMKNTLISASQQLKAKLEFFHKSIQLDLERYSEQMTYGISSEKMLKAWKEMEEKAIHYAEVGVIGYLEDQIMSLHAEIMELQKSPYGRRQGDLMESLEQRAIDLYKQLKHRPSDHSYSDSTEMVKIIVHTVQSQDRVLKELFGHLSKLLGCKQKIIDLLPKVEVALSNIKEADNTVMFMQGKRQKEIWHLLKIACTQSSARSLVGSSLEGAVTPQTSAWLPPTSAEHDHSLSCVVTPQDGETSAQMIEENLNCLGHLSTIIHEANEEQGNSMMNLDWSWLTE
The experiment can be described thus: Inhibition of recombinant full length human His-tagged IKKalpha expressed in baculovirus expression system using ERLLDDRHDSGLDSMKDEE peptide as substrate measured after 60 mins by ADP-Glo kinase assay. Summed up: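 Recombinant human IKKα, peptide substrate 100 µM, enzyme 8 ng/µL, ATP 1 µM in Tris-HCl pH 7.5 buffer with MgCl2, MnCl2, DTT, Na3VO4, BSA; 25°C, 60 min; ADP-Glo luminescence. Ten concentrations 0.005–100 µM; IC50 by nonlinear regression; means ± SD of three independent experiments.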
For orientation: In ADP-Glo the light output rises with the ADP produced.

The target in experiment [2] is T2, Inhibitor of nuclear factor kappa-B kinase subunit epsilon (Homo sapiens, UniProt Q14164).
T2 sequence (Q14164 whole entry): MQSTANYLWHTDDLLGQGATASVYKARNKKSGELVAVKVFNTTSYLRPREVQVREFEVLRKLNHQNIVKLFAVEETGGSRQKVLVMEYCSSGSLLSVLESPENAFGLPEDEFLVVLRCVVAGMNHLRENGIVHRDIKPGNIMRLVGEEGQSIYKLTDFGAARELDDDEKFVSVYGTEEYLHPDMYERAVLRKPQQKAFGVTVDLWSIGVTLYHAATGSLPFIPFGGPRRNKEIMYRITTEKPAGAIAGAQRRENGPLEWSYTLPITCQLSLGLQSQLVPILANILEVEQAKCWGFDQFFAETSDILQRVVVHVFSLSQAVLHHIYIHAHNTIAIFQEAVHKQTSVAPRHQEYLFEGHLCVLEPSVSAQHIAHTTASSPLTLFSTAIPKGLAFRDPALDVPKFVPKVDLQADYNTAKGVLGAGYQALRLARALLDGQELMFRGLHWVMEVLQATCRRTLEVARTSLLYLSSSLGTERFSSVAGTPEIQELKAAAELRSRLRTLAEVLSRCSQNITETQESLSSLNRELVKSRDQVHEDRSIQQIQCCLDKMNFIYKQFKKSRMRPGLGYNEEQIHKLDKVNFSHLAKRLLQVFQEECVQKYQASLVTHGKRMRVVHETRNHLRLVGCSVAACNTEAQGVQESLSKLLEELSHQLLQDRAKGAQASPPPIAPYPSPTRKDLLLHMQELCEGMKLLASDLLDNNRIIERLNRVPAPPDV
The experiment can be described thus: Inhibition of recombinant human full-length N-terminal GST-fused/His6-tagged IKKepsilon (M1 to V716 residues) expressed in Sf9 insect cells using ERLLDDRHDSGLDSMKDEE peptide as substrate measured after 60 mins by ADP-Glo kinase assay.

Experiment [3] addresses T3, Inhibitor of nuclear factor kappa-B kinase subunit beta (Homo sapiens, UniProt O14920).
T3 sequence (O14920 whole entry): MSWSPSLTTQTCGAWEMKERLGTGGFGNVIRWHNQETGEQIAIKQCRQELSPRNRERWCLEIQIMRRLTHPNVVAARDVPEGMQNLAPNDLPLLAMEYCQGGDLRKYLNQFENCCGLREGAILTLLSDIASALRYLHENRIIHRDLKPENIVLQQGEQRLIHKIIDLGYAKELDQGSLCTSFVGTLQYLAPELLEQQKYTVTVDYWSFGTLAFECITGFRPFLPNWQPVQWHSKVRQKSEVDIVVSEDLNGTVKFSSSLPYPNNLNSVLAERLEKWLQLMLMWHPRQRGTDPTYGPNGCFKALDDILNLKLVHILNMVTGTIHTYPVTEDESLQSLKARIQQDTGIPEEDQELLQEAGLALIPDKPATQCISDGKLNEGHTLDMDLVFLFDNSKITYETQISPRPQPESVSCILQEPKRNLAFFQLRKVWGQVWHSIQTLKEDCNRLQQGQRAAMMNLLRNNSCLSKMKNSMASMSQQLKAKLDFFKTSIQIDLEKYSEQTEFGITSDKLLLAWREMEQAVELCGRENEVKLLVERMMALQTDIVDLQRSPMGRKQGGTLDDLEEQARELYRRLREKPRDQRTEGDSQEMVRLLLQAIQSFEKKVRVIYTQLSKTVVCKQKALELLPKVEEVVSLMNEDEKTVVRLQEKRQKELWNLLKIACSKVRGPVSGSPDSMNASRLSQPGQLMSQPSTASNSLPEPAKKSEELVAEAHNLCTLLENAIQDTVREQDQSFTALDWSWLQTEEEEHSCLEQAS
The experiment can be described thus: Inhibition of recombinant human full-length N-terminal GST-fused/His6-tagged IKKbeta (M1 to S756 residues) expressed in Sf9 insect cells using ERLLDDRHDSGLDSMKDEE peptide as substrate measured after 60 mins by ADP-Glo kinase assay.

The target of experiment [4] is Mitogen-activated protein kinase kinase kinase 14 (Homo sapiens, UniProt Q99558). Put plainly: Inhibition of recombinant human full-length N-terminal GST-fused/His6-tagged NIK (M1 to P947 residues) expressed in Sf9 insect cells using AKDVDQGSLCTSFVGTLQY peptide as substrate measured after 60 mins by ADP-Glo kinase assay.
Mitogen-activated protein kinase kinase kinase 14, sequence (Q99558 whole entry, the tested form may be a part): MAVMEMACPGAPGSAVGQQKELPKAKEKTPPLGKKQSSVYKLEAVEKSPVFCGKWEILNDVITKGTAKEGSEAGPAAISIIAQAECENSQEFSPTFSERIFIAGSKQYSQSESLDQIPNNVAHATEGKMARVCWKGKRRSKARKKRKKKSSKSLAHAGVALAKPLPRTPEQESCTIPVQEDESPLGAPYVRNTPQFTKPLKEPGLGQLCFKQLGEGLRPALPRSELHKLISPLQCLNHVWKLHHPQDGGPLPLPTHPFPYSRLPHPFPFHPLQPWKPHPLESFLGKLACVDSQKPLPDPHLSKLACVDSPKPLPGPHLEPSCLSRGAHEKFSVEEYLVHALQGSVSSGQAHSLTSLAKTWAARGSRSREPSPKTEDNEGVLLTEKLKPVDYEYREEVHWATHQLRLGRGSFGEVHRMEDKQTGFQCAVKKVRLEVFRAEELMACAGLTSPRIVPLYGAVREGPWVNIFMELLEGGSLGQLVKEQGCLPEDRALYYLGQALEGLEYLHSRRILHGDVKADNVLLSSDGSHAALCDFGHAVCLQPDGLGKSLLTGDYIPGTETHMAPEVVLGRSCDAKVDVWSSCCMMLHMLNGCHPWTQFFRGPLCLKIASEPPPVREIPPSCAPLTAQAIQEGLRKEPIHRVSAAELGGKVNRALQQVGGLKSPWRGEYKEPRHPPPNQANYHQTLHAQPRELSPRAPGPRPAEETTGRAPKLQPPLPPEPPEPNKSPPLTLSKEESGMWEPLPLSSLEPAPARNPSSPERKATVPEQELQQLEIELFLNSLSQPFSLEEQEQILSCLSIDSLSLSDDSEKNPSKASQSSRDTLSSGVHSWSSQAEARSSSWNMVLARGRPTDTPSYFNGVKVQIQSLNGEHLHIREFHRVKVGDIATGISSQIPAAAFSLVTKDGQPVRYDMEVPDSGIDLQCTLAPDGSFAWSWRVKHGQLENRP

Bounds are passed on as bounds.

A word on the IC50: it is the concentration that inhibits the measured activity by half. Regarding `Cc1ccc(-c2c(N)n[nH]c2C)cc1C`, the 50% inhibitory concentration (IC50) in experiment [1], in experiment [2], in experiment [3] and in experiment [4] was > 100 µM throughout.

In the case of `Cc1[nH]nc(N)c1-c1cccc(C(F)(F)F)c1`, the 50% inhibitory concentration (IC50) in experiment [1] was > 100 µM; in experiment [2] it was > 100 µM; in experiment [3] it was 22.4 µM; in experiment [4] it was > 100 µM.

In the case of `Cc1nn(C(=O)C2CC2)c(N)c1-c1ccc(Cl)cc1`, the concentration for half-maximal inhibition (IC50) in experiment [1], in experiment [2], in experiment [3] and in experiment [4] was > 100 µM throughout.

As for `Cc1[nH]nc(NC(=O)c2ccccn2)c1-c1ccc(Cl)c(Cl)c1`, the half-maximal inhibitory concentration (IC50) in experiment [1], in experiment [2], in experiment [3] and in experiment [4] was > 100 µM each time.

Take `Cc1nn(C(=O)c2cccnc2)c(N)c1-c1ccc(Cl)c(Cl)c1`: the IC50 in experiment [1], in experiment [2], in experiment [3] and in experiment [4] was > 100 µM throughout.

As to `CC(=O)n1nc(C)c(-c2cccc(C(F)(F)F)c2)c1N`, the half-maximal inhibitory concentration (IC50) in experiment [1], in experiment [2], in experiment [3] and in experiment [4] was > 100 µM throughout.

For `CC(=O)n1nc(C)c(-c2ccc(Cl)cc2)c1N`, the IC50 in experiment [1], in experiment [2], in experiment [3] and in experiment [4] was > 100 µM each time.

On to `CC(=O)n1nc(C)c(Br)c1N`, for which the IC50 in experiment [1] was > 100 µM; in experiment [2], 22.9 µM; in experiment [3], 13.6 µM; in experiment [4] it was > 100 µM.

As for `Cc1[nH]nc(N)c1-c1ccc(Cl)c(Cl)c1`, the IC50 in experiment [1] is > 100 µM; in experiment [2], > 100 µM; in experiment [3], 50.9 µM; in experiment [4], > 100 µM.

With `CCNC(=O)n1nc(C)c(-c2ccc(Cl)c(Cl)c2)c1N`, the IC50 in experiment [1], in experiment [2], in experiment [3] and in experiment [4] was > 100 µM in each case.

Turning to `Cc1nn(C(=O)c2ccncc2)c(N)c1-c1ccc(Cl)c(Cl)c1`, the IC50 was > 100 µM in experiment [1], > 100 µM in experiment [2], > 100 µM in experiment [3] and 58.2 µM in experiment [4].

With `Cc1c(-c2ccc(Cl)c(Cl)c2)c(N)nn1C`, the IC50 in experiment [1], in experiment [2], in experiment [3] and in experiment [4] was > 100 µM throughout.

Take `Cc1nn(C(=O)OC(C)(C)C)c(N)c1-c1ccc(Cl)c(Cl)c1`: the half-inhibitory concentration (IC50) in experiment [1], in experiment [2], in experiment [3] and in experiment [4] was > 100 µM in each case.

For the molecule `Cc1[nH]nc(N)c1-c1cc(C(F)(F)F)cc(C(F)(F)F)c1`, the IC50 was > 100 µM in experiment [1], > 100 µM in experiment [2], 22.9 µM in experiment [3] and > 100 µM in experiment [4].

For `CCCC(=O)n1nc(C)c(-c2ccc(Cl)c(Cl)c2)c1N`, the IC50 in experiment [1], in experiment [2], in experiment [3] and in experiment [4] was > 100 µM throughout.

As to `Cc1[nH]nc(N)c1-c1ccc2c(c1)OCO2`, the IC50 in experiment [1], in experiment [2], in experiment [3] and in experiment [4] was > 100 µM throughout.

On to `Cc1cccc(-c2c(N)n[nH]c2C)c1`, for which the concentration for half-maximal inhibition (IC50) in experiment [1], in experiment [2], in experiment [3] and in experiment [4] was > 100 µM throughout.

`Cc1c(-c2ccc(Cl)c(Cl)c2)c(N)nn1C(=O)C1CCC1`: the IC50 in experiment [1], in experiment [2], in experiment [3] and in experiment [4] was > 100 µM throughout.

Regarding `Cc1[nH]nc(N)c1-c1cccc(OC(F)(F)F)c1`, the half-inhibitory concentration (IC50) in experiment [1], in experiment [2], in experiment [3] and in experiment [4] was > 100 µM each time.

`Cc1[nH]nc(N)c1-c1ccc2ccccc2c1`: the half-inhibitory concentration (IC50) was > 100 µM in experiment [1], > 100 µM in experiment [2], 42.8 µM in experiment [3] and > 100 µM in experiment [4].

As to `Cc1[nH]nc(N)c1-c1cccc(Br)c1`, the IC50 in experiment [1] is > 100 µM; in experiment [2], > 100 µM; in experiment [3], 88 µM; in experiment [4] it was > 100 µM.

Turning to `Cc1[nH]nc(N)c1-c1ccc(Br)cc1`, the IC50 was 89.7 µM in experiment [1], > 100 µM in experiment [2], 60.1 µM in experiment [3] and > 100 µM in experiment [4].

Take `Cc1ccc(-c2c(N)n[nH]c2C)cc1`: the half-inhibitory concentration (IC50) in experiment [1], in experiment [2], in experiment [3] and in experiment [4] was > 100 µM throughout.

As for `Cc1nn(C(=O)C2CCCC2)c(N)c1-c1ccc(Cl)c(Cl)c1`, the half-inhibitory concentration (IC50) in experiment [1] was > 100 µM; in experiment [2], > 100 µM; in experiment [3] it was > 100 µM; in experiment [4] it was 41 µM.

In the case of `Cc1nn(C)c(N)c1-c1ccc(Cl)c(Cl)c1`, the concentration for half-maximal inhibition (IC50) in experiment [1], in experiment [2], in experiment [3] and in experiment [4] was > 100 µM in each case.

As to `Cc1[nH]nc(N)c1-c1ccc(OCc2ccccc2)cc1`, the half-inhibitory concentration (IC50) was > 100 µM in experiment [1], 15.4 µM in experiment [2], > 100 µM in experiment [3] and > 100 µM in experiment [4].

In the case of `CCc1nn(C(C)=O)c(N)c1-c1ccc(Cl)c(Cl)c1`, the IC50 in experiment [1], in experiment [2], in experiment [3] and in experiment [4] was > 100 µM each time.

`CC(=O)n1nc(C)c(-c2cccc(Cl)c2)c1N`: the IC50 in experiment [1], in experiment [2], in experiment [3] and in experiment [4] was > 100 µM throughout.

Regarding `CC(=O)n1nc(N)c(-c2ccc(Cl)c(Cl)c2)c1C`, the IC50 in experiment [1], in experiment [2], in experiment [3] and in experiment [4] was > 100 µM in each case.

For the origin of these results see ChEMBL document CHEMBL4257503, “N-Acetyl-3-aminopyrazoles block the non-canonical NF-kB cascade by selectively inhibiting NIK” (Medchemcomm, 2018).
